The values below come from ChEMBL document CHEMBL1821560, “Inhibitors of androgen receptor activation function-2 (AF2) site identified through virtual screening” (J Med Chem, 2011).

Test [1] addresses T1, Androgen receptor (Homo sapiens, UniProt P10275).
T1 sequence (P10275 whole entry): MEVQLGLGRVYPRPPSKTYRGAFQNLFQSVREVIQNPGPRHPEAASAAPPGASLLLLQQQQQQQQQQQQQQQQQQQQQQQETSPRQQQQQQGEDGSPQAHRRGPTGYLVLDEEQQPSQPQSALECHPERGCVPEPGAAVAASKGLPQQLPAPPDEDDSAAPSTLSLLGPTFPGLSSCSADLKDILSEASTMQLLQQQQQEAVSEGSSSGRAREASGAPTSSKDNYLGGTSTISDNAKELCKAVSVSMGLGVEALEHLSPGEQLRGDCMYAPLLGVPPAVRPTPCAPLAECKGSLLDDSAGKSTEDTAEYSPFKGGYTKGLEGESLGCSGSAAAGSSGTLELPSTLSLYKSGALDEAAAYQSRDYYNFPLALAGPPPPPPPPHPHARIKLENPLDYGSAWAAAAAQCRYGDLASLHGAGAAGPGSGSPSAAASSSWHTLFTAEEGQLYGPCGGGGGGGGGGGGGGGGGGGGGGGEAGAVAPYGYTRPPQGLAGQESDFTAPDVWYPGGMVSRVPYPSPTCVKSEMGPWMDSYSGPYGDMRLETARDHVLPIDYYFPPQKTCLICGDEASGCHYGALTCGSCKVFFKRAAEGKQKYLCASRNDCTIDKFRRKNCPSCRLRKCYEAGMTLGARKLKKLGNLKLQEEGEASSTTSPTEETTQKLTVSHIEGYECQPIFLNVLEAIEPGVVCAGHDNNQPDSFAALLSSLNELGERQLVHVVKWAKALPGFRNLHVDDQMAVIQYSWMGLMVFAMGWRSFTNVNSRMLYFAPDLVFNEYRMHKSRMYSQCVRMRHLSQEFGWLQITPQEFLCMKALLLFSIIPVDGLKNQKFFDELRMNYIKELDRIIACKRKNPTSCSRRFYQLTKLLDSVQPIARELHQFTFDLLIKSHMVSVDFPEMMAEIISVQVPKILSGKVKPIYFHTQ
Kind of test: (§1) Inhibition of human AR AF2 site expressed in human LNCap cells coexpressing eGFP -ARR2PB assessed as inhibition of transcriptional activity. Format: cell-based. Put shortly: (§2)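 LNCaP cells stably carrying eGFP under androgen-responsive ARR2PB promoter, kept 5 days in phenol-red-free RPMI 1640 with 5% CSS, then plated at 35 000 cells/well with 0.1 nM R1881 plus compound 0–100 μM; after 3 days eGFP fluorescence read (ex 485, em 535 nm).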

The test system of a further test is LNCaP. Nature of the test: Cytotoxicity against human LNCAP cells at 50 uM assessed as cell viability after 72 hrs by MTS assay. Format: functional. The gist of the method: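 LN-ARR2PBeGFP LNCaP cells exposed to compound for 72 h, then MTS reagent added and incubated 2 h at 37 °C in 5% CO2; absorbance read-out of proliferation/viability.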
In general terms: Tetrazolium assays rely on reduction of a dye to a coloured formazan, in cell work by metabolically active cells.

Test [2] deals with T1, Androgen receptor. Kind of test: (§3) Displacement of SRC2-3 peptide from human AR ligand binding site expressed in Escherichia coli BL21 by AF2 FP assay. Put shortly:
(§4)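 Purified AR LBD (2 μM) with FITC-SRC2-3 peptide (5 nM), compound 0–200 μM, in 25 mM HEPES pH 7.5, 50 mM NaCl, 0.01% NP-40, 2 μM DHT; 2 h incubation, FP read at ex 485/em 530 nm. Triplicate, means ± SD; IC50 by nonlinear four-parameter fit, Ki via Kenakin equation.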

Test [3] deals with T2, Androgen receptor (Rattus norvegicus) (UniProt P15207).
T2 sequence (whole entry): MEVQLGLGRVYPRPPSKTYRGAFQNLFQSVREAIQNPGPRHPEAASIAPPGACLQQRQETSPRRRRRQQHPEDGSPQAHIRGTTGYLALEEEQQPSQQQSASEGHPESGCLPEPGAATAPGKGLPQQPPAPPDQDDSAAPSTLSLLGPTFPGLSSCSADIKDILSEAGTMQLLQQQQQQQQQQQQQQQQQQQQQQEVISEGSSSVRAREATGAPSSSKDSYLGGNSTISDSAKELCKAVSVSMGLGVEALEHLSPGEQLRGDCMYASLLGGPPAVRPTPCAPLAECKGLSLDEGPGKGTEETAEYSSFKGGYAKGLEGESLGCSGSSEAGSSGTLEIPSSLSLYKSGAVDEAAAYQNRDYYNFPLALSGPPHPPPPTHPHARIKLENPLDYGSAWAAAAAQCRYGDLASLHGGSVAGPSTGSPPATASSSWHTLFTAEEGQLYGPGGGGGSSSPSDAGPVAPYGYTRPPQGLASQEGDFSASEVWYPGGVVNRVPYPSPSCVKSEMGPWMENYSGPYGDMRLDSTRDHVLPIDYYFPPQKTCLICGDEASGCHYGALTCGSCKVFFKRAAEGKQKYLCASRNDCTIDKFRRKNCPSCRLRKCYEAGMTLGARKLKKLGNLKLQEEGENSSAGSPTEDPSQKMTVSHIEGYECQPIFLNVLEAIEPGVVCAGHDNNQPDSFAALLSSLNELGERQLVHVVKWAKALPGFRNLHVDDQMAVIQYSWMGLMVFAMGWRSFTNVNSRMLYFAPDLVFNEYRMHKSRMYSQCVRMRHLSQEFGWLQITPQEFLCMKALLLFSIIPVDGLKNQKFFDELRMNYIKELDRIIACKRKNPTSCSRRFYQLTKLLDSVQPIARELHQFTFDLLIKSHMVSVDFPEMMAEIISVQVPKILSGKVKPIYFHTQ
Nature of the test: Displacement of androgen from His-GST tagged rat AR hormone binding site at 10 uM assessed as decrease in fluorescence polarization. Put shortly: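 Hormone-site competition run with Polar Screen Androgen Receptor Competitor Green kit per manufacturer's protocol; compounds tested at 10 μM.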
On the technique in general: Polarisation of emitted light reports the rotation of a fluorescent probe.

Test [4] has as its target T3, Androgen receptor (Homo sapiens) (UniProt P10275).
T3 sequence (whole entry): T1 sequence (P10275 whole entry)
The test is described as §1. Format: cell-based. Put shortly:
as §2

Test [5] deals with T3, Androgen receptor (Homo sapiens). The description is as §3. Put shortly:
as §4

Activity calls are given as the source filed them. No cut-off for these calls is given here.

One may read the IC50 as the concentration at which inhibition is half-maximal. One may read the viability as a read-out of living cells in per cent, often relative to untreated cells. Consider `CCOc1cc(C2Nc3cccc4cccc(c34)N2)ccc1O`, for which the half-inhibitory concentration (IC50) at Androgen receptor [1] amounted to 11.1 µM; at Androgen receptor [2], 31.5 µM. Also, in the test on LNCaP, the viability at 50 µM is 122%. Also, the inhibition entry in test [3] was “inactive”.
Take `CC1=NN(c2ccccc2)C(=O)/C1=N\Nc1ccc(C(=O)O)c(O)c1`: the IC50 came to 33.4 µM at Androgen receptor [1] and 26 µM on Androgen receptor [2]. For the same compound, the inhibition result in test [4] and in test [5] was “Dose-dependent effect” each time. For the same compound, the viability at 50 µM in the test with LNCaP turned out to be 50.9%. The inhibition result in test [3] is “inactive”.
Regarding `COc1ccc(C2Nc3cccc4cccc(c34)N2)cc1O`, the figures for the IC50 on Androgen receptor [1] and at Androgen receptor [2] were 34.4 µM and 8.2 µM, respectively. The inhibition entry in test [4] and in test [5] was “Dose-dependent effect” each time. In addition, the viability at 50 µM in the test on LNCaP was 145%. In test [3], the inhibition entry was “inactive”.
Regarding `COc1cc(C2Nc3cccc4cccc(c34)N2)ccc1O`, the IC50 on Androgen receptor [1] is 4.6 µM; on Androgen receptor [2], 32.9 µM. In addition, the viability at 50 µM with LNCaP amounted to 129%. Further, in test [3], the inhibition result is “inactive”.
For `Oc1ccc(C2Nc3cccc4cccc(c34)N2)cc1O`, the IC50 at Androgen receptor [1] was found to be 18.6 µM; on Androgen receptor [2] it was 30.6 µM. Moreover, the inhibition result in test [4] and in test [5] was “Dose-dependent effect” throughout. Besides, the viability at 50 µM with LNCaP turned out to be 121%. For the same compound, the inhibition entry in test [3] was “inactive”.
As to `Oc1ccc(C2Nc3cccc4cccc(c34)N2)cc1`, the half-inhibitory concentration (IC50) at Androgen receptor [1] turned out to be 5.9 µM; at Androgen receptor [2], 30.7 µM. Also, the viability at 50 µM with LNCaP came out at 106%. Further, the inhibition result in test [3] was “inactive”.
